One test relates to Staphylococcus aureus. As to the kind of experiment: Antibacterial activity against Staphylococcus aureus ATCC 25923 after 20 hrs by broth microdilution method. The class given is functional. The settings on record: ATCC 25923, 20 h. In a few lines:
(§1)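 Strains grown 24 h at 35 °C on tryptone-soya agar. Colonies suspended in saline to 0.5 McFarland, then diluted 1:10 in Mueller-Hinton broth (~10⁷ CFU/mL). Inoculum added to twofold dilutions in broth (final 0.125–32 µg/mL) in triplicate. Incubated aerobically at 35 °C for 20 h. MIC is the lowest concentration giving complete growth inhibition. Repeated at least once; gentamycin/streptomycin served as QC.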

In another test the test system is Escherichia coli. As to the kind of experiment: Antibacterial activity against Escherichia coli ATCC 25922 after 20 hrs by broth microdilution method. It counts as functional. The settings on record: ATCC 25922, 20 h. In a few lines:
as §1

The subject of the next test is Bacteroides fragilis. As to the kind of experiment: Antibacterial activity against Bacteroides fragilis after 20 hrs by broth microdilution method. The class given is functional.
Test [1] concerns Bacteroides thetaiotaomicron. As to the kind of experiment: Antibacterial activity against Bacteroides thetaiotaomicron after 20 hrs by broth microdilution method. It counts as functional.
For the next test, the system named is U-937/GTB. As to the kind of experiment: Cytotoxicity against U937 GTB cells. The class given is functional, cell-based. The following applies: Homo sapiens. In a few lines:
(§2)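 Fluorometric microculture cytotoxicity assay (FMCA) read-out; IC50 values reported.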

Test [2] is described as follows: Cytotoxicity against RPMI 8226/s cells. It counts as functional, cell-based. The settings on record: Homo sapiens, RPMI8226/S. In a few lines:
as §2

Test [3] can be described thus: Cytotoxicity against CEM/s cells. The class given is functional, cell-based. The following applies: Homo sapiens. An outline of the steps: as §2
A further test relates to ACHN. As to the kind of experiment: Cytotoxicity against ACHN cells. It counts as functional, cell-based. The following applies: Homo sapiens. In a few lines:
as §2

The test system of another test is Streptococcus pyogenes. As to the kind of experiment: Antibacterial activity against Streptococcus pyogenes after 20 hrs by broth microdilution method. It counts as functional.
The next test deals with Enterococcus faecalis. As to the kind of experiment: Antimicrobial activity against Enterococcus faecalis after 20 hrs by broth microdilution method. The class given is functional.
The test system of a further test is Pseudomonas aeruginosa. As to the kind of experiment: Antibacterial activity against Pseudomonas aeruginosa after 20 hrs by broth microdilution method. It counts as functional.
In a further test the test system is Pichia kudriavzevii. As to the kind of experiment: Antifungal activity against Candida krusei ATCC 6258. The class given is functional.
For test [4], the system named is Mycobacterium tuberculosis. As to the kind of experiment: Antimicrobial activity against Mycobacterium tuberculosis at 6.25 ug/mL after 20 hrs by broth microdilution method. The class given is functional.
In test [5] the test system is Mycobacterium tuberculosis. As to the kind of experiment: Antimicrobial activity against Mycobacterium tuberculosis after 20 hrs by broth microdilution method. The class given is functional.

On to `CO/N=c1\[nH]cnc2c1[n+](C/C=C(\C)CC/C=C(\C)CC/C=C(\C)CCC=C(C)C)cn2C`, for which the minimal inhibitory concentration (MIC) in the test with Staphylococcus aureus worked out at 4 µg/mL; in the test with Escherichia coli, 16 µg/mL; in the test on Bacteroides fragilis it was 8 µg/mL; in test [1] it was 8 µg/mL; in the test on Streptococcus pyogenes, 4 µg/mL; in the test on Enterococcus faecalis, 8 µg/mL. Further, the results for the MIC in the test on Pseudomonas aeruginosa and against Pichia kudriavzevii were above 32 µg/mL and 2 µg/mL, respectively. In addition, the IC50 in the test with U-937/GTB came out at 1420 nM; in test [2] it was 1110 nM; in test [3] it was 1910 nM; in the test on ACHN it was 7.38 µM.

In turn, `CO/N=c1\[nH]cnc2c1[n+](C/C=C(\C)CC/C=C(\C)CCC=C(C)C)cn2C` gave an inhibition at 6.25 µg/mL in test [4] of 99%. The MIC in test [5] amounted to 3.13 µg/mL; in the test on Staphylococcus aureus, 8 µg/mL; in the test on Escherichia coli, 16 µg/mL; in the test with Bacteroides fragilis it was 16 µg/mL; in test [1] it was 16 µg/mL; against Pichia kudriavzevii, 8 µg/mL. Besides, the IC50 in the test with U-937/GTB was determined as 1320 nM; in test [2], 1240 nM; in test [3], 1160 nM; in the test on ACHN it was 40.4 µM.

The values above are taken from ChEMBL document CHEMBL1148008, “Antimicrobial and cytotoxic activity of agelasine and agelasimine analogs” (Bioorg Med Chem, 2007).
